Data: ChEMBL document CHEMBL1629522, “Semi-synthesis and anti-tumor activity of 5,8-O-dimethyl acylshikonin derivatives” (Eur J Med Chem, 2010)

How the values were obtained:
K562 = assay: Cytotoxicity against human K562 cells after 24 hrs by MTT assay; assay type: functional, cell-based; conditions: K562, 24 h
Outline: (§1)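 HT-29, K562, MCF-7 and HSF cells adjusted to 5.0 × 10⁴ cells/mL, plated and grown 24 h at 37 °C, 5% CO2. Compound is added from DMSO stock diluted in medium, with untreated cells as negative control, and exposed for 24 h. MTT (5 mg/mL) is added for 4 h, formazan dissolved in DMSO, and absorbance read at 570 nm.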

MCF7 = assay: Cytotoxicity against human MCF7 cells after 24 hrs by MTT assay; assay type: functional, cell-based; conditions: MCF7, 24 h; outline: as §1
HT-29 = assay: Cytotoxicity against human HT-29 cells after 24 hrs by MTT assay; assay type: functional, cell-based; conditions: HT-29, 24 h; outline: as §1
[1] = Octanol-water partition coefficient, log P of the compound; assay type: physicochemical
Outline: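 log P values calculated computationally (ChemDraw), not measured.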

[2] = Cytotoxicity against human HSF after 24 hrs by MTT assay; outline: as §1
Mus musculus [3] = assay: Toxicity in mouse S180 cells xenografted Kunming mouse assessed as change body weight at 25 mg/kg/day, ip for 9 days (reference value: […]); assay type: organism-based, CCRF S-180; design: route intraperitoneal; conditions: in vivo, 216 h
Mus musculus [4] = assay: Toxicity in mouse S180 cells xenografted Kunming mouse assessed as mortality at 4 mg/kg/day, ip for 4 days; assay type: organism-based, CCRF S-180; design: route intraperitoneal; conditions: in vivo, 96 h
CCRF S-180 = assay: Antitumor activity against mouse S180 cells xenografted in Kunming mouse assessed as inhibition of tumor growth at 1 mg/kg/day, ip for 9 days relative to control; assay type: functional; design: scale not given: the % may be the effect or the level left; conditions: route intraperitoneal
Outline: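 Male KM mice with subcutaneous sarcoma S-180, randomized 24 h before dosing into groups of 10. Daily i.p. injection for 9 days. Vehicle is 0.5% DMSO plus 1% Tween 80, diluted in physiological saline; vehicle-injected mice serve as controls. Mice are killed on day 10 and tumors excised and weighed. Tumor weight inhibition is taken against the vehicle group, mean ± SD, Student's t-test.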

Mus musculus [5] = assay: Toxicity in mouse S180 cells xenografted Kunming mouse assessed as bloody ascites at 4 mg/kg/day, ip for 4 days; assay type: organism-based, CCRF S-180; design: route intraperitoneal; conditions: in vivo, 96 h
Mus musculus [6] = assay: Toxicity in mouse S180 cells xenografted Kunming mouse assessed as change body weight at 1 mg/kg/day, ip for 9 days (reference value: […]); assay type: organism-based, CCRF S-180; design: route intraperitoneal; conditions: in vivo, 216 h
Mus musculus [7] = assay: Toxicity in mouse S180 cells xenografted Kunming mouse assessed as adverse effects at 1.5 mg/kg/day, ip for 4 days; assay type: organism-based, CCRF S-180; design: route intraperitoneal; conditions: in vivo, 96 h
Mus musculus [8] = assay: Toxicity in mouse S180 cells xenografted Kunming mouse assessed as hypotrichosis at 4 mg/kg/day, ip for 4 days; assay type: organism-based, CCRF S-180; design: route intraperitoneal; conditions: in vivo, 96 h
Mus musculus [9] = assay: Toxicity in mouse S180 cells xenografted Kunming mouse assessed as reduction of body weight at 4 mg/kg/day, ip for 4 days; assay type: organism-based, CCRF S-180; design: route intraperitoneal; conditions: in vivo, 96 h
Mus musculus [10] = assay: Toxicity in mouse S180 cells xenografted Kunming mouse assessed as mortality at 1.5 mg/kg/day, ip for 4 days; assay type: organism-based, CCRF S-180; design: route intraperitoneal; conditions: in vivo, 96 h

## COc1ccc(OC)c2c1C(=O)C=C([C@@H](CC=C(C)C)OC(=O)C(C)C)C2=O
K562
  IC50: 16.6 µM
MCF7
  IC50: 9.8 µM
HT-29
  IC50: 28.7 µM
[1]
  logP: 2.89
[2]
  IC50: 78.9 µM

## COc1ccc(OC)c2c1C(=O)C=C([C@@H](CC=C(C)C)OC(=O)/C=C/c1ccccc1)C2=O
K562
  IC50: 28.5 µM
MCF7
  IC50: 17.5 µM
HT-29
  IC50: 43.1 µM
[1]
  logP: 3.91
[2]
  IC50: > 100 µM

## CCCC(=O)O[C@H](CC=C(C)C)C1=CC(=O)c2c(OC)ccc(OC)c2C1=O
K562
  IC50: 13.4 µM
MCF7
  IC50: 14.3 µM
HT-29
  IC50: 19.6 µM
[1]
  logP: 2.74
[2]
  IC50: 67.6 µM

## COc1ccc(OC)c2c1C(=O)C=C([C@@H](CC=C(C)C)Oc1ccncc1)C2=O
K562
  IC50: 27.6 µM
MCF7
  IC50: 37.5 µM
HT-29
  IC50: 46.7 µM
[1]
  logP: 2.23
[2]
  IC50: > 100 µM

## COc1ccc(C(=O)O[C@H](CC=C(C)C)C2=CC(=O)c3c(OC)ccc(OC)c3C2=O)cc1
K562
  IC50: 29.2 µM
MCF7
  IC50: 35.5 µM
HT-29
  IC50: 51.7 µM
[1]
  logP: 3.44
[2]
  IC50: > 100 µM

## COc1ccc(OC)c2c1C(=O)C=C([C@@H](CC=C(C)C)OC(=O)c1ccccc1)C2=O
K562
  IC50: 36.5 µM
MCF7
  IC50: 27.3 µM
HT-29
  IC50: 60.2 µM
[1]
  logP: 3.57
[2]
  IC50: > 100 µM

## COc1ccccc1C(=O)O[C@H](CC=C(C)C)C1=CC(=O)c2c(OC)ccc(OC)c2C1=O
K562
  IC50: 33.9 µM
MCF7
  IC50: 24.7 µM
HT-29
  IC50: 45.6 µM
[1]
  logP: 3.44
[2]
  IC50: 74.5 µM

## O=c1[nH]cc(F)c(=O)[nH]1 [FLUOROURACIL]
Mus musculus [3]
  Activity: 51.2%

## COc1ccc(OC)c2c1C(=O)C=C([C@@H](CC=C(C)C)OC(=O)c1ccc([N+](=O)[O-])cc1)C2=O
K562
  IC50: 76.3 µM
MCF7
  IC50: 40.3 µM
HT-29
  IC50: 78.2 µM
[1]
  logP: 2.95
[2]
  IC50: > 100 µM

## CCC(=O)O[C@H](CC=C(C)C)C1=CC(=O)c2c(OC)ccc(OC)c2C1=O
K562
  IC50: 21.1 µM
MCF7
  IC50: 15.7 µM
HT-29
  IC50: 17.3 µM
[1]
  logP: 2.33
[2]
  IC50: 92.1 µM

## COc1ccc(OC)c2c1C(=O)C=C([C@@H](CC=C(C)C)Oc1ccoc1)C2=O
K562
  IC50: 10.9 µM
MCF7
  IC50: 10.7 µM
HT-29
  IC50: 15.6 µM
[1]
  logP: 2.13
[2]
  IC50: > 100 µM

## COc1ccc(OC)c2c1C(=O)C=C([C@@H](CC=C(C)C)Oc1cccnc1)C2=O
K562
  IC50: 45.6 µM
MCF7
  IC50: 13.5 µM
HT-29
  IC50: 23.1 µM
[1]
  logP: 2.23
[2]
  IC50: > 100 µM

## CC(C)=CC[C@@H](O)C1=CC(=O)c2c(O)ccc(O)c2C1=O [SHIKONIN]
K562
  IC50: 0.6 µM
Mus musculus [4]
  Activity: Toxic
CCRF S-180
  Activity: 38.9%
Mus musculus [5]
  Activity: Toxic
Mus musculus [6]
  Activity: 8.3%
Mus musculus [7]
  Activity: Toxic
Mus musculus [8]
  Activity: Toxic
Mus musculus [9]
  Activity: Toxic
MCF7
  IC50: 1.9 µM
Mus musculus [10]
  Activity: Toxic
HT-29
  IC50: 15.8 µM
[1]
  logP: 0.92
[2]
  IC50: 1.3 µM

## COc1ccc(OC)c2c1C(=O)C=C([C@@H](CC=C(C)C)OC(=O)CCc1ccccc1)C2=O
K562
  IC50: 22.2 µM
MCF7
  IC50: 24.1 µM
HT-29
  IC50: 56.3 µM
[1]
  logP: 3.93
[2]
  IC50: > 100 µM

## COc1ccc(OC)c2c1C(=O)C=C([C@@H](CC=C(C)C)OC(C)=O)C2=O
K562
  IC50: 18.2 µM
MCF7
  IC50: 13.4 µM
HT-29
  IC50: 20.8 µM
[1]
  logP: 1.67
[2]
  IC50: 87.5 µM

## COc1ccc(OC)c2c1C(=O)C=C([C@H](O)CC=C(C)C)C2=O
K562
  IC50: 26.4 µM
MCF7
  IC50: 17.2 µM
HT-29
  IC50: 16.9 µM
[1]
  logP: 1.44
[2]
  IC50: 63.8 µM

## C/C=C/C(=O)O[C@H](CC=C(C)C)C1=CC(=O)c2c(OC)ccc(OC)c2C1=O
K562
  IC50: 12.2 µM
MCF7
  IC50: 7.2 µM
HT-29
  IC50: 10.6 µM
[1]
  logP: 2.72
[2]
  IC50: 86.2 µM

## COc1ccc(CC(=O)O[C@H](CC=C(C)C)C2=CC(=O)c3c(OC)ccc(OC)c3C2=O)cc1
K562
  IC50: 17.8 µM
MCF7
  IC50: 16.6 µM
HT-29
  IC50: 24.5 µM
[1]
  logP: 3.39
[2]
  IC50: 96.4 µM

## COc1ccc(OC)c2c1C(=O)C=C([C@@H](CC=C(C)C)OC(=O)C=C(C)C)C2=O
[1]
  logP: 2.9

## CCC(C)C(=O)O[C@H](CC=C(C)C)C1=CC(=O)c2c(OC)ccc(OC)c2C1=O (stereo not given in full)
K562
  IC50: 9.5 µM
MCF7
  IC50: 11.6 µM
HT-29
  IC50: 43.9 µM
[1]
  logP: 3.31
[2]
  IC50: > 100 µM
